Laboratory results from ChEMBL document CHEMBL1641595, “Molecular modeling based approach, synthesis and in vitro assay to new indole inhibitors of hepatitis C NS3/4A serine protease” (Bioorg Med Chem, 2011).
≈ marks a conversion by molar mass, not a printed value.

Columns and labels:
[1] = Inhibition of HCV NS3/4A protease after 30 mins; set-up: species or system Hepacivirus hominis
In short: (§1)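 Recombinant HCV NS3/4A protease, freshly diluted to 0.5 µg/mL, was combined with test compound in DMSO. The reaction was started with FRET peptide substrate Ac-Asp-Glu-Asp(EDANS)-Glu-Glu-Abu-ψ-[COO]Ala-Ser-Lys(DABCYL)-NH2, diluted 100-fold from a DMSO stock. After 30 min at room temperature (28 °C), fluorescence was read at […]. % inhibition = 100×(Fvehicle−Fsample)/Fvehicle, with both values corrected by subtracting the substrate control.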

[2] = tested on: Hepacivirus hominis; experiment: Inhibition of HCV NS3/4A protease at 10 ug/ml after 30 mins; in short: as §1
[3] = tested on: Hepacivirus hominis; experiment: Inhibition of HCV NS3/4A protease at 50 ug/ml after 30 mins; in short: as §1
[4] = tested on: Hepacivirus hominis; experiment: Inhibition of HCV NS3/4A protease at 100 ug/ml after 30 mins; in short: as §1

Structure (SMILES)	IC50 [1] [µg/mL]	inhibition [2] [%]	inhibition [3] [%]	inhibition [4] [%]
O=C(COc1ccc(/C=C/C(=O)c2c[nH]c3ccccc23)cc1)N[C@@H](Cc1ccccc1)C(=O)O	9 (≈ 19.2 µM)	53.7	82.4	84.7
O=C(COc1ccc(/C=C/C(=O)c2c[nH]c3ccccc23)cc1)Nc1ncncc1C(=O)O	29 (≈ 65.5 µM)	22.4	57.2	73.7
N#Cc1cncnc1NC(=O)COc1ccc(/C=C/C(=O)c2c[nH]c3ccccc23)cc1	> 100		29.4	58.4
O=C(COc1ccc(/C=C/C(=O)c2c[nH]c3ccccc23)cc1)N[C@@H](Cc1ccc(O)cc1)C(=O)O	12 (≈ 24.8 µM)	49.5	81.2	83.9
O=C(COc1ccc(/C=C/C(=O)c2c[nH]c3ccccc23)cc1)N[C@@H](Cc1c[nH]c2ccccc12)C(=O)O	19 (≈ 37.4 µM)	44.5	67.2	82.9
O=C(COc1ccc(/C=C/C(=O)c2c[nH]c3ccccc23)cc1)Nc1ccc(C(=O)c2ccccc2C(=O)O)cc1	19 (≈ 34.9 µM)	40.1	72	80.9

More lines, now with the values ahead:

IC50 [1] [µg/mL]	inhibition [2] [%]	inhibition [3] [%]	inhibition [4] [%]	Structure (SMILES)
6.4 (≈ 14 µM)				CC(=O)OCCC/C(=C1/SC(=S)N(CC(=O)O)C1=O)c1ccc(Br)cc1
21 (≈ 45.8 µM)	36.4	48.5	78.7	O=C(COc1ccc(/C=C/C(=O)c2c[nH]c3ccccc23)cc1)N[C@@H](Cc1c[nH]cn1)C(=O)O
0.4 (≈ 0.707 µM)				CC(C)C[C@H](NC(=O)C1(Cc2ccsc2C(=O)O)Cc2ccccc2N1)C(=O)NC(CC(F)F)C(=O)C(=O)O (some centres not stated)
> 100		22.9	51.8	O=C(O)COc1ccc(/C=C/C(=O)c2c[nH]c3ccccc23)cc1
